The source of these data is ChEMBL document CHEMBL1123237 (J Med Chem, 1986).

What all share (format): functional, Artery
Test [1] relates to Rattus norvegicus. Put plainly: Baseline mean aortic blood pressure in conscious renal (1clip/2kidney) hypertensive rats at dose 10 mg/kg administered orally. In outline: (§1)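 Oral dosing in rats cannulated for aortic blood pressure monitoring. Only rats with mean aortic pressure >160 mmHg were used; they weighed 280-320 g at cannulation. Rats had free access to standard chow and tap water on a 12-h dark/12-h light cycle. The value is the pre-dose mean aortic pressure, given as mean ± 1 SEM; 3-6 rats per dose.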

Test [2] has as its system Rattus norvegicus. Put plainly: Baseline mean aortic blood pressure in conscious renal (1clip/2kidney) hypertensive rats at dose 1 mg/kg administered orally. Summed up:
as §1

Test [3] concerns Rattus norvegicus. Kind of test: Maximum change aortic blood pressure in conscious renal (1clip/2kidney) hypertensive rats at dose 3 mg/kg administered orally at 8 hr. The conditions noted are these: route oral.
Test [4] has as its system Rattus norvegicus. Put plainly: Maximum change aortic blood pressure in conscious renal (1clip/2kidney) hypertensive rats at dose 10 mg/kg administered orally at 6 hr. The conditions noted are these: route oral.
Test [5] has as its system Rattus norvegicus. Kind of test: Maximum change aortic blood pressure in conscious renal (1clip/2kidney) hypertensive rats at dose 30 mg/kg administered orally at 8 hr. The conditions noted are these: route oral.
For test [6], the system named is Rattus norvegicus. Kind of test: Baseline mean aortic blood pressure in conscious renal (1clip/2kidney) hypertensive rats at dose 30 mg/kg administered orally. Summed up:
as §1

Test [7] deals with Rattus norvegicus. Kind of test: Maximum change aortic blood pressure in conscious renal (1clip/2kidney) hypertensive rats at dose 1 mg/kg administered orally at 8 hr. The settings on record: route oral.
The subject of test [8] is Rattus norvegicus. Kind of test: Baseline mean aortic blood pressure in conscious renal (1clip/2kidney) hypertensive rats at dose 3 mg/kg administered orally. In outline:
as §1

The subject of test [9] is Rattus norvegicus. Put plainly: Maximum change aortic blood pressure in conscious renal (1clip/2kidney) hypertensive rats at dose 30 mg/kg administered orally at 6 hr. The settings on record: route oral.
Test [10] relates to Rattus norvegicus. Kind of test: Maximum change aortic blood pressure in conscious renal (1clip/2kidney) hypertensive rats at dose 1 mg/kg administered orally at 9 hr. The conditions noted are these: route oral.
The test system of test [11] is Rattus norvegicus. Put plainly: Maximum change aortic blood pressure in conscious renal (1clip/2kidney) hypertensive rats at dose 3 mg/kg administered orally at 2 hr. The conditions noted are these: route oral.
In test [12] the test system is Rattus norvegicus. Put plainly: Maximum change aortic blood pressure in conscious renal (1clip/2kidney) hypertensive rats at dose 1 mg/kg administered orally at 1 hr. The conditions noted are these: route oral.
Test [13] deals with Rattus norvegicus. Put plainly: Maximum change aortic blood pressure in conscious renal (1clip/2kidney) hypertensive rats at dose 30 mg/kg administered orally at 10 hr. The conditions noted are these: route oral.
Test [14] deals with Rattus norvegicus. Put plainly: Baseline mean aortic blood pressure in conscious renal (1clip/2kidney) hypertensive rats at dose 30 mg/kg administered orally. The settings on record: route oral. In outline:
as §1

In test [15] the test system is Rattus norvegicus. Put plainly: Maximum change aortic blood pressure in conscious renal (1clip/2kidney) hypertensive rats at dose 30 mg/kg administered orally at 9 hr. The conditions noted are these: route oral.
Test [16] deals with Rattus norvegicus. Put plainly: Maximum change aortic blood pressure in conscious renal (1clip/2kidney) hypertensive rats at dose 10 mg/kg administered orally at 5 hr. The settings on record: route oral.
Test [17] concerns Rattus norvegicus. Put plainly: Maximum change aortic blood pressure in conscious renal (1clip/2kidney) hypertensive rats at dose 1 mg/kg administered orally at 7 hr. The settings on record: route oral.
The test system of test [18] is Rattus norvegicus. Put plainly: Maximum change aortic blood pressure in conscious renal (1clip/2kidney) hypertensive rats at dose 0.3 mg/kg administered orally at 5 hr. The settings on record: route oral.
In test [19] the test system is Rattus norvegicus. Kind of test: Baseline mean aortic blood pressure in conscious renal (1clip/2kidney) hypertensive rats at dose 0.3 mg/kg administered orally. In outline: as §1
Test [20] deals with Rattus norvegicus. Put plainly: Maximum change aortic blood pressure in conscious renal (1clip/2kidney) hypertensive rats at dose 1 mg/kg administered orally at 6 hr. The conditions noted are these: route oral.
Test [21] concerns Rattus norvegicus. Put plainly: Maximum change aortic blood pressure in conscious renal (1clip/2kidney) hypertensive rats at dose 3 mg/kg administered orally at 6 hr. The conditions noted are these: route oral.
For test [22], the system named is Rattus norvegicus. Put plainly: Maximum change aortic blood pressure in conscious renal (1clip/2kidney) hypertensive rats at dose 0.3 mg/kg administered orally at 2 hr. The settings on record: route oral.
Test [23] relates to Rattus norvegicus. Kind of test: Maximum change aortic blood pressure in conscious renal (1clip/2kidney) hypertensive rats at dose 30 mg/kg administered orally at 6 hr. The conditions noted are these: route oral.
Test [24] deals with Rattus norvegicus. Kind of test: Maximum change aortic blood pressure in conscious renal (1clip/2kidney) hypertensive rats at dose 10 mg/kg administered orally at 4 hr. The settings on record: route oral.
The test system of test [25] is Rattus norvegicus. Put plainly: Maximum change aortic blood pressure in conscious renal (1clip/2kidney) hypertensive rats at dose 3 mg/kg administered orally at 5 hr. The conditions noted are these: route oral.
In test [26] the test system is Rattus norvegicus. Put plainly: Maximum change aortic blood pressure in conscious renal (1clip/2kidney) hypertensive rats at dose 1 mg/kg administered orally at 10 hr. The conditions noted are these: route oral.
Test [27] relates to Rattus norvegicus. Kind of test: Baseline mean aortic blood pressure in conscious renal (1clip/2kidney) hypertensive rats at dose 1 mg/kg administered orally. The settings on record: route oral. In outline: as §1
Test [28] concerns Rattus norvegicus. Put plainly: Maximum change aortic blood pressure in conscious renal (1clip/2kidney) hypertensive rats at dose 1 mg/kg administered orally at 4 hr. The settings on record: route oral.
Test [29] has as its system Rattus norvegicus. Put plainly: Maximum change aortic blood pressure in conscious renal (1clip/2kidney) hypertensive rats at dose 10 mg/kg administered orally at 5 hr. The conditions noted are these: route oral.
For test [30], the system named is Rattus norvegicus. Kind of test: Maximum change aortic blood pressure in conscious renal (1clip/2kidney) hypertensive rats at dose 0.3 mg/kg administered orally at 10 hr. The settings on record: route oral.
The subject of test [31] is Rattus norvegicus. Put plainly: Maximum change aortic blood pressure in conscious renal (1clip/2kidney) hypertensive rats at dose 30 mg/kg administered orally. The conditions noted are these: route oral.
Test [32] concerns Rattus norvegicus. Kind of test: Maximum change aortic blood pressure in conscious renal (1clip/2kidney) hypertensive rats at dose 10 mg/kg administered orally at 10 hr. The settings on record: route oral.

SMILES strings stand for the structures.

As to `COc1cc2c(cc1OC)CN(C(=O)C(C)NC(CCc1ccccc1)C(=O)O)C(C(=O)O)C2` (stereo unspecified), the MABP with Rattus norvegicus [1] is on record as 199 mmHg; with Rattus norvegicus [2] it was 199 mmHg; with Rattus norvegicus [3], -52 mmHg; with Rattus norvegicus [4] it was -52 mmHg; with Rattus norvegicus [5], -107 mmHg; with Rattus norvegicus [6], 181 mmHg. Further, the MABP in the test with Rattus norvegicus [7] is -20 mmHg; with Rattus norvegicus [8] it was 199 mmHg.
Turning to `C[C@H](N[C@@H](CCc1ccccc1)C(=O)O)C(=O)N1CCC[C@H]1C(=O)O` [ENALAPRILAT ANHYDROUS], the MABP is reported as 188 mmHg in the test with Rattus norvegicus [1]; -70 mmHg in the test with Rattus norvegicus [9]; 188 mmHg with Rattus norvegicus [2]; -51 mmHg in the test with Rattus norvegicus [10]; -57 mmHg in the test with Rattus norvegicus [4]; 176 mmHg in the test on Rattus norvegicus [6]. Further, the values for the MABP in the test on Rattus norvegicus [11] and with Rattus norvegicus [8] were -54 mmHg and 188 mmHg, respectively.
As for `CC(CS)C(=O)N1Cc2ccccc2CC1C(=O)O` (stereo unspecified), the MABP was 185 mmHg in the test on Rattus norvegicus [2] and -45 mmHg with Rattus norvegicus [12].
`O=C(O)C1c2ccccc2CN1C(=O)CCS` (stereo unspecified): the MABP in the test on Rattus norvegicus [13] was -15 mmHg; in the test with Rattus norvegicus [14], 174 mmHg.
As for `CC(NC(CCc1ccccc1)C(=O)O)C(=O)N1Cc2ccccc2C1C(=O)O` (stereo unspecified), the values for the MABP in the test with Rattus norvegicus [3] and in the test with Rattus norvegicus [8] were -74 mmHg and 195 mmHg, respectively.
For `C[C@H](N[C@@H](CCc1ccccc1)C(=O)O)C(=O)N1Cc2ccccc2C[C@H]1C(=O)O`, the MABP is 199 mmHg in the test with Rattus norvegicus [1]; -89 mmHg in the test on Rattus norvegicus [15]; 199 mmHg with Rattus norvegicus [2]; -76 mmHg in the test on Rattus norvegicus [16]; -44 mmHg in the test on Rattus norvegicus [17]; 192 mmHg in the test on Rattus norvegicus [6]. Further, the MABP in the test on Rattus norvegicus [11] is -45 mmHg; in the test on Rattus norvegicus [8] it was 199 mmHg.
Regarding `CCOC(=O)[C@H](CCc1ccccc1)N[C@@H](C)C(=O)N1Cc2cc(OC)c(OC)cc2C[C@H]1C(=O)O` [MOEXIPRIL], the MABP in the test on Rattus norvegicus [1] was 205 mmHg; with Rattus norvegicus [2], 182 mmHg; with Rattus norvegicus [18], -41 mmHg; in the test with Rattus norvegicus [4], -113 mmHg; in the test with Rattus norvegicus [19], 201 mmHg; in the test on Rattus norvegicus [20], -43 mmHg. Further, the MABP is given as -39 mmHg in the test on Rattus norvegicus [21] and 179 mmHg in the test on Rattus norvegicus [8].
For `C[C@H](CS)C(=O)N1CCC[C@H]1C(=O)O` [CAPTOPRIL], in the test on Rattus norvegicus [22], the MABP is listed as -25 mmHg.
As to `CCOC(=O)[C@@H](CCc1ccccc1)N[C@@H](C)C(=O)N1Cc2cc(OC)c(OC)cc2C[C@H]1C(=O)O`, the MABP in the test on Rattus norvegicus [5] is -15 mmHg; in the test on Rattus norvegicus [6], 177 mmHg.
As to `CCOC(=O)C(CCc1ccccc1)N1C(=O)C2Cc3ccccc3CN2C(=O)C1C` (stereo unspecified) [DIKETOPIPERAZINE DERIVATIVE OF QUINAPRIL], the MABP with Rattus norvegicus [23] is recorded as -28 mmHg; in the test with Rattus norvegicus [14] it was 186 mmHg.
Consider `CCOC(=O)[C@H](CCc1ccccc1)N[C@@H](C)C(=O)N1CCC[C@H]1C(=O)O`, for which the MABP with Rattus norvegicus [1] was 199 mmHg; in the test on Rattus norvegicus [2], 175 mmHg; in the test on Rattus norvegicus [18], -79 mmHg; in the test with Rattus norvegicus [24] it was -112 mmHg; with Rattus norvegicus [25], -112 mmHg; with Rattus norvegicus [19], 201 mmHg. In addition, the MABP is -43 mmHg in the test on Rattus norvegicus [7] and 200 mmHg in the test on Rattus norvegicus [8].
Turning to `CCOC(=O)C(CCc1ccccc1)NC(C)C(=O)N1Cc2ccccc2CC1C(=O)OCC` (stereo unspecified), the MABP in the test with Rattus norvegicus [26] is -69 mmHg; with Rattus norvegicus [27], 208 mmHg.
With `CCOC(=O)[C@H](CCc1ccccc1)N[C@@H](C)C(=O)N1Cc2cc(OC)c(OC)cc2C[C@@H]1C(=O)O`, the figures for the MABP in the test with Rattus norvegicus [5] and in the test with Rattus norvegicus [6] were -16 mmHg and 178 mmHg, respectively.
As to `CCOC(=O)[C@H](CCc1ccccc1)N[C@@H](C)C(=O)N1Cc2ccccc2C[C@@H]1C(=O)O`, the MABP is listed as -20 mmHg with Rattus norvegicus [15] and 187 mmHg with Rattus norvegicus [6].
Consider `CCOC(=O)[C@H](CCc1ccccc1)N[C@@H](C)C(=O)N1Cc2ccccc2C[C@H]1C(=O)O`, for which the MABP in the test with Rattus norvegicus [1] was 181 mmHg; with Rattus norvegicus [2], 196 mmHg; in the test on Rattus norvegicus [28] it was -54 mmHg; with Rattus norvegicus [25], -62 mmHg; in the test on Rattus norvegicus [19] it was 157 mmHg; in the test with Rattus norvegicus [29] it was -87 mmHg. Also, the MABP with Rattus norvegicus [30] is on record as -50 mmHg; in the test with Rattus norvegicus [8], 188 mmHg.
Regarding `CCOC(=O)[C@@H](CCc1ccccc1)N[C@@H](C)C(=O)N1Cc2ccccc2C[C@H]1C(=O)O`, the MABP was -11 mmHg with Rattus norvegicus [13] and 172 mmHg in the test with Rattus norvegicus [6].
Consider `CC(CS)C(=O)N1Cc2ccccc2C1C(=O)O` (racemic), for which the MABP is 165 mmHg in the test on Rattus norvegicus [14] and 0 mmHg in the test on Rattus norvegicus [31].
In the case of `CCOC(=O)[C@H](CCc1ccccc1)N[C@@H](C)C(=O)N1Cc2ccccc2[C@H]1C(=O)O`, the results for the MABP in the test on Rattus norvegicus [1] and in the test on Rattus norvegicus [32] were 200 mmHg and -80 mmHg, respectively.
